Consider 35 compounds from ChEMBL document CHEMBL4316609, “Chemical synthesis and functional characterization of a new class of ceramide analogues as anti-cancer agents” (Bioorg Med Chem, 2019).

Holding throughout (assay type): functional, cell-based
Assay [1] is described as follows: Cytotoxicity against human SA cells measured after 48 hrs by MTT assay. The note with it: +SA cell. An outline of the steps: (§1)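 Seeded at 7x10^3 cells/well and allowed 24 h to attach. Compounds added at final 0 to 200 μM and incubated 48 h. Viability read by MTT. IC50 taken as the concentration giving 50% growth inhibition; mean ± SD, N = 4.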
(In general: Tetrazolium dyes change colour on reduction, which living cells bring about.)

Assay [2] has as its system MCF7. As to the kind of experiment: Cytotoxicity against human MCF7 cells measured after 48 hrs by MTT assay. The following applies: MCF7, 48 h. An outline of the steps:
as §1

Assay [3] concerns SW-620. As to the kind of experiment: Cytotoxicity against human SW620 cells measured after 48 hrs by MTT assay. The following applies: SW-620, 48 h. The essentials: as §1
In assay [4] the test system is SiHa. Briefly: Cytotoxicity against human SiHa cells measured after 48 hrs by MTT assay. The essentials:
as §1

In assay [5] the test system is A-431. Briefly: Cytotoxicity against human A431 cells measured after 48 hrs by MTT assay. The note with it: A-431, 48 h. The essentials:
as §1

In assay [6] the test system is HepG2. Briefly: Cytotoxicity against human HepG2 cells measured after 48 hrs by MTT assay. The note with it: HepG2, 48 h. The essentials: as §1

Each structure is given as a SMILES string.

On to `CCCCCCCCCCCCNC(=O)[C@@H](NC(=O)c1cc2ccccc2n1C)[C@@H](C)O`, for which the half-maximal inhibitory concentration (IC50) in assay [1] was 31.3 µM; in assay [2] it was 31.3 µM; in assay [3], above 200 µM.
In the case of `CCCCCCCCCCCCCCCCCCNC(=O)[C@@H](NC(=O)c1ccccc1)[C@@H](C)O`, the IC50 in assay [1] was above 400 µM; in assay [2], 31.8 µM; in assay [3], 200 µM; in assay [4] it was 38.2 µM.
With `CCCCCCCCCCCCCCNC(=O)[C@@H](NC(=O)/C=C/c1ccccc1)[C@@H](C)O`, the IC50 in assay [1] stood at 80.9 µM; in assay [2], 64.6 µM; in assay [3], 200 µM; in assay [5], 64.9 µM; in assay [4] it was 35.8 µM.
Turning to `CCCCCCCCNC(=O)[C@@H](NC(=O)c1ccco1)[C@@H](C)O`, the half-maximal inhibitory concentration (IC50) in assay [1] amounted to 64.7 µM; in assay [2], 91.8 µM; in assay [3], 200 µM; in assay [5], 64.5 µM.
On to `CCCCCCCCCCCCCCCCCCNC(=O)[C@@H](NS(=O)(=O)c1cccs1)[C@@H](C)O`, for which the IC50 in assay [1], in assay [2] and in assay [3] was above 200 µM throughout.
`CCCCCCCCNC(=O)[C@@H](NC(=O)c1nccc2ccccc12)[C@@H](C)O`: the IC50 is 88.2 µM in assay [6]; 22.9 µM in assay [1]; 63.2 µM in assay [2]; 67.8 µM in assay [3]; 26.9 µM in assay [5]; 66 µM in assay [4].
As for `CCCCCCCCNC(=O)[C@@H](NC(=O)c1ccccc1)[C@@H](C)O`, the IC50 was found to be 34.6 µM in assay [1], 200 µM in assay [3] and 61.3 µM in assay [5].
As for `CCCCCCCCCCCCNC(=O)[C@@H](NC(=O)c1cc2ccccc2o1)[C@@H](C)O`, the IC50 in assay [6] was found to be 22.9 µM; in assay [1], 10.5 µM; in assay [2] it was 20.9 µM; in assay [3], 21.3 µM; in assay [5] it was 20 µM; in assay [4], 12.8 µM.
With `CCCCCCCCCCCCCCNC(=O)[C@@H](NC(=O)c1cc2ccccc2[nH]1)[C@@H](C)O`, the IC50 was 10.5 µM in assay [6]; 12.1 µM in assay [1]; 15.1 µM in assay [2]; 15.2 µM in assay [3]; 12.2 µM in assay [5]; 14.2 µM in assay [4].
Consider `CCCCCCCCCCCCCCCCCCNC(=O)[C@@H](NS(=O)(=O)c1ccc(C)cc1)[C@@H](C)O`, for which the IC50 came to 75.8 µM in assay [6]; 47.9 µM in assay [1]; 60.1 µM in assay [2]; 32.5 µM in assay [3]; 34 µM in assay [5]; 29.8 µM in assay [4].
For `CCCCCCCCCCCCCCCCCCNC(=O)[C@@H](NC(=O)c1cccs1)[C@@H](C)O`, the half-maximal inhibitory concentration (IC50) in assay [6] came out at 92 µM; in assay [1] it was 53.5 µM; in assay [2], 25.7 µM; in assay [3], 200 µM; in assay [5], 33.3 µM.
With `CCCCCCCCCCCCNC(=O)[C@@H](NS(=O)(=O)c1cccs1)[C@@H](C)O`, the half-maximal inhibitory concentration (IC50) in assay [6] stood at 25.9 µM; in assay [1] it was 20.1 µM; in assay [2], 19.1 µM; in assay [3], 27.9 µM; in assay [5], 22 µM; in assay [4], 30.9 µM.
As to `CCCCCCCCNC(=O)[C@@H](NC(=O)/C=C/c1ccccc1)[C@@H](C)O`, the half-maximal inhibitory concentration (IC50) in assay [6] stood at 55.6 µM; in assay [1], 25.6 µM; in assay [2] it was 35.1 µM; in assay [3], 61.4 µM; in assay [5], 36 µM; in assay [4] it was 41.4 µM.
`C/C=C/C=C/C(=O)N[C@H](C(=O)NCCCCCCCCCCCC)[C@@H](C)O`: the IC50 is 37.1 µM in assay [2] and 200 µM in assay [3].
For `CCCCCCCCCCCCCCNC(=O)[C@@H](NC(=O)c1ccccc1)[C@@H](C)O`, the concentration for half-maximal inhibition (IC50) in assay [6] came out at 54.2 µM; in assay [1], 56 µM; in assay [2], 24.8 µM; in assay [3], 200 µM.
For `CCCCCCCCCCCCCCCCCCNC(=O)[C@@H](NC(=O)c1cc2ccccc2o1)[C@@H](C)O`, the IC50 was above 200 µM in assay [3] and 78.8 µM in assay [5].
For `CCCCCCCCCCCCCCNC(=O)[C@@H](NC(=O)c1cccs1)[C@@H](C)O`, the IC50 in assay [6] was 88.4 µM; in assay [1], 21.2 µM; in assay [2] it was 36.1 µM; in assay [3], 78.4 µM; in assay [5] it was 26.4 µM; in assay [4] it was 63 µM.
Consider `CCCCCCCCCCCCCCNC(=O)[C@@H](NS(=O)(=O)c1cccs1)[C@@H](C)O`, for which the IC50 turned out to be 21.6 µM in assay [6]; 11.6 µM in assay [1]; 18.7 µM in assay [2]; 18.4 µM in assay [3]; 22 µM in assay [5]; 20.4 µM in assay [4].
As for `CCCCCCCCCCCCCCCCCCNC(=O)[C@@H](NC(=O)/C=C/c1ccccc1)[C@@H](C)O`, the IC50 is 47.1 µM in assay [1], 39.2 µM in assay [2], 200 µM in assay [3] and 35.9 µM in assay [4].
With `CCCCCCCCCCCCNC(=O)[C@@H](NC(=O)c1cc2ccccc2[nH]1)[C@@H](C)O`, the IC50 was 12 µM in assay [6]; 12.3 µM in assay [1]; 12.3 µM in assay [2]; 18.8 µM in assay [3]; 10.3 µM in assay [5]; 21.2 µM in assay [4].
`CCCCCCCCCCCCCCCCCCNC(=O)[C@@H](NC(=O)c1ccco1)[C@@H](C)O`: the half-maximal inhibitory concentration (IC50) in assay [6] is 42.3 µM; in assay [1], 52.6 µM; in assay [2], 21.4 µM; in assay [3] it was above 200 µM; in assay [5] it was 19.9 µM; in assay [4], 13.3 µM.
`C/C=C/C=C/C(=O)N[C@H](C(=O)NCCCCCCCCCCCCCC)[C@@H](C)O`: the values for the IC50 in assay [2] and in assay [3] were 27.8 µM and 200 µM, respectively.
In assay [3], `CCCCCCCCCCCCCCNC(=O)[C@@H](NC(=O)c1ccco1)[C@@H](C)O` yielded an IC50 of 200 µM.
As to `CCCCCCCCCCCCCCNC(=O)[C@@H](NC(=O)c1nccc2ccccc12)[C@@H](C)O`, the IC50 is 28.6 µM in assay [6]; 24.4 µM in assay [1]; 22.8 µM in assay [2]; 30.4 µM in assay [3]; 23 µM in assay [5]; 21.6 µM in assay [4].
With `CCCCCCCCCCCCCCNC(=O)[C@@H](NC(=O)c1cc2ccccc2o1)[C@@H](C)O`, the IC50 came to 23.4 µM in assay [6]; 9.61 µM in assay [1]; 23.4 µM in assay [2]; 26.7 µM in assay [3]; 20.1 µM in assay [5]; 14.2 µM in assay [4].
For `CCCCCCCCCCCCNC(=O)[C@@H](NC(=O)c1cccs1)[C@@H](C)O`, the IC50 in assay [6] came to 30.1 µM; in assay [1], 23.3 µM; in assay [2], 30.4 µM; in assay [3] it was 29.2 µM; in assay [5], 16.6 µM; in assay [4], 23.9 µM.
Take `CCCCCCCCCCCCNC(=O)[C@@H](NC(=O)Cc1c[nH]c2ccccc12)[C@@H](C)O`: the IC50 came out at 22.6 µM in assay [6]; 20 µM in assay [1]; 15.5 µM in assay [2]; 22 µM in assay [3]; 23.4 µM in assay [5]; 13.6 µM in assay [4].
On to `CCCCCCCCCCCCCCCCCCNC(=O)[C@@H](NS(=O)(=O)c1ccc2ccccc2c1)[C@@H](C)O`, for which the half-maximal inhibitory concentration (IC50) was 19.8 µM in assay [6]; 21.2 µM in assay [1]; 27.8 µM in assay [2]; 24.6 µM in assay [3]; 23.7 µM in assay [5]; 19.9 µM in assay [4].
Regarding `CCCCCCCCCCCCNC(=O)[C@@H](NS(=O)(=O)c1ccc(C)cc1)[C@@H](C)O`, the concentration for half-maximal inhibition (IC50) in assay [6] was determined as 25.8 µM; in assay [1], 27.2 µM; in assay [2], 31.1 µM; in assay [3], 25.6 µM; in assay [5], 25.2 µM; in assay [4], 31.6 µM.
Regarding `CCCCCCCCCCCCCCCCCCNC(=O)[C@@H](N)[C@@H](C)O`, the 50% inhibitory concentration (IC50) in assay [6] is 44.5 µM; in assay [1] it was above 200 µM; in assay [2] it was 27.4 µM; in assay [3] it was 21.4 µM; in assay [5] it was 21.3 µM; in assay [4], 39.5 µM.
Regarding `CCCCCCCCCCCCCCCCCCNC(=O)[C@@H](NC(=O)c1cc2ccccc2n1C)[C@@H](C)O`, the IC50 in assay [1] was found to be 36.4 µM; in assay [2], 36.4 µM; in assay [3], 124 µM; in assay [5], 61 µM.
Consider `C/C=C/C=C/C(=O)N[C@H](C(=O)NCCCCCCCCCCCCCCCCCC)[C@@H](C)O`, for which the IC50 was 284 µM in assay [6]; above 200 µM in assay [1]; 79.6 µM in assay [2]; 200 µM in assay [3]; 187 µM in assay [5]; above 200 µM in assay [4].
As to `CCCCCCCCCCCCNC(=O)[C@@H](NC(=O)/C=C/c1ccccc1)[C@@H](C)O`, in assay [3], the IC50 was determined as 200 µM.
As for `CCCCCCCCCCCCCCCCCCNC(=O)[C@@H](NC(=O)Cc1c[nH]c2ccccc12)[C@@H](C)O`, the IC50 turned out to be 57.6 µM in assay [6]; 54.9 µM in assay [1]; 37.3 µM in assay [2]; 31.8 µM in assay [5]; 65.8 µM in assay [4].
With `CCCCCCCCCCCCCCCCCCNC(=O)[C@@H](NC(=O)c1cc2ccccc2[nH]1)[C@@H](C)O`, the IC50 was 89.4 µM in assay [6]; 35.6 µM in assay [1]; 35.6 µM in assay [2]; 23.6 µM in assay [3]; 81 µM in assay [5]; 29.6 µM in assay [4].

Usually IC50 stands for the concentration at which inhibition is half-maximal. Lower therefore signals inhibition by little substance.
